# Only some compounds are listed: those with a hit (about 3.3% of all), similar ones and a draw of the others.
# Rev-RRE block – HIV Rev-RRE protein-RNA interaction inhibition; inhibition, % at 8 µM; AID 704; Rev peptide-RRE RNA binding, FRET; hit rate 0.79% among 97,000;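 active = inhibition above the screen-wide mean plus 3 SD, cut at about 35% in these data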;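 also: 0% = median DMSO wells and 100% = median Neomycin B control wells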
#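 Test system: Cy5-tagged RRE RNA duplex with fluorescein-tagged Rev peptide | Read-out: % inhibition of FRET ratio versus controls | Probe or stimulus: Labelled Rev peptide | Incubation: 5 min RNA-compound premix plus 15 min binding step, 25 °C | Technique: FRET fluorescence readout | Benchmarks: DMSO low control, neomycin B high control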
# IL1B NFkB inh – blocks IL-1B driven NFkB nuclear translocation in HUVEC cells. hit rate 0.43% among 94,000. HUVEC IL-1B NFkB p65 nuclear translocation imaging. inhibition, % at 2 µM. AID 796;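 active = inhibition above about 30% together with a positive call from visual inspection of the well image, limit read from the data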;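 also: nuclear over cytoplasmic p65 intensity ratio measured by imaging; 0% = IL-1B stimulated DMSO wells and 100% = unstimulated DMSO wells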
# FAK inh – inhibitors of human focal adhesion kinase | Q05397 | biochemical FAK kinase activity assay | inhibition, %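 (tested at 7 µM)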 | hit rate 0.84% among 97,000 | AID 727; in the data active = inhibition above about 19%;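 also: 0% = DMSO and 100% = reference compound high control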
# Target sequence (Q05397 whole entry, looked up): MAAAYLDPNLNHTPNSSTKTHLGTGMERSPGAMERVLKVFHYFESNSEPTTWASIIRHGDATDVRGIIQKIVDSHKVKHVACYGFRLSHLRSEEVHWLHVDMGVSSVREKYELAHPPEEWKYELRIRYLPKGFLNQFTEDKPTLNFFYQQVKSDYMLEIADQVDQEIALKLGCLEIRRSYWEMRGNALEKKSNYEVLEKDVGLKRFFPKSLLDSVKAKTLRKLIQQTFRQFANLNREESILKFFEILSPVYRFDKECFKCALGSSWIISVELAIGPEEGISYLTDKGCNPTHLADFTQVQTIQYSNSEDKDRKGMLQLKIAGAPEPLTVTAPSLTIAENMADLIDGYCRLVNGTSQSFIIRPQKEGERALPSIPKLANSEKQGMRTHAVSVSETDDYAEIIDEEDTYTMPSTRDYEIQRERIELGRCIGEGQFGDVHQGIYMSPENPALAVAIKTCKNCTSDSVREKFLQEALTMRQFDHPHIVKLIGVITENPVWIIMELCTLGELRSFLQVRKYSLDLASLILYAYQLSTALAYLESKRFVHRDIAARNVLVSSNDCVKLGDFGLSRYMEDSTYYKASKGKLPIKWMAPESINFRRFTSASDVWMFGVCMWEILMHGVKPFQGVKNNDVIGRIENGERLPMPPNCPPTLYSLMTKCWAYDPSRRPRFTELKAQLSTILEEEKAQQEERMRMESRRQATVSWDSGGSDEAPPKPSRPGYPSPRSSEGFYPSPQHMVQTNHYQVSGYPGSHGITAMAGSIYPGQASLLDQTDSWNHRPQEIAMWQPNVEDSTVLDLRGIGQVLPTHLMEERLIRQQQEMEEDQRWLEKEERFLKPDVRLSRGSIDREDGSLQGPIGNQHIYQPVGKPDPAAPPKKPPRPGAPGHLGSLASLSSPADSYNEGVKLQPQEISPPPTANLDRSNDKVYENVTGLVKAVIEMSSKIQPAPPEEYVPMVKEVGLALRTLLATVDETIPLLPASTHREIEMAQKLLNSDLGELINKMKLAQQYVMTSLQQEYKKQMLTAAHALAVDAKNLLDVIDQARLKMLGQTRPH
# IL1B cytotox – HUVEC cytotoxicity counter-screen, IL-1B stimulated; HUVEC cell count loss, Hoechst imaging; cell count reduction, % at 2 µM; hit rate 0.41% among 94,000;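 active = cell count reduction more than 3 SD above the screen-wide mean, cut at about 70% in these data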;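 also: normalized per plate to untreated control cells as the no-loss baseline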
# NFkB transloc pot – enhances IL-1B driven NFkB nuclear translocation | HUVEC IL-1B NFkB p65 nuclear translocation imaging | activation, % at 2 µM | hit rate 0.3% among 94,000 | AID 819;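 active = activation above 40%, about the mean plus 3 SD, also judged a hit on visual image review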;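 also: percent activation is computed from the nuclear over cytoplasmic p65 intensity ratio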
# Measles CPE – protection of cells from measles virus. AID 841. hit rate 1.5% among 140,000. Measles virus-infected cells, CPE protection, absorbance. protection (pct of control), % at 4 µM; in the data active = protection mostly above about 24%, no sharp cut-off; inactive = mostly below about 26%
# An asterisk follows results filed as active; . = no result given; [ ] = dose if it differs, or a comment.
SMILES,Rev-RRE block,IL1B NFkB inh,FAK inh,IL1B cytotox,NFkB transloc pot,Measles CPE
Cc1ccccc1C(=O)Nc1cc(S(=O)(=O)N2CCCCC2)ccc1N1CCN(C)CC1,.,.,.,.,.,33*
Cc1nnc2sc(-c3ccc(NC(=O)c4cccnc4)cc3)nn12,7,-3,-1,5,3,.
CCCc1oc(C(=O)O)cc1CN1CCCC1,3,-25,1,0,25,2
O=C(COC(=O)c1ccccc1C(=O)c1ccc(Cl)c([N+](=O)[O-])c1)NC1CCCCCC1,8,83*,0,47,-83,30
NC(=O)/C=C\C(=O)Nc1cccc(C(F)(F)F)c1,2,-30,3,84*,-94,5
O=C(CSc1nnc(NC(=O)c2ccccc2Cl)s1)Nc1ccc2c(c1)oc1ccccc12,.,.,.,.,.,29
O=C1CCC/C1=c1\s/c(=C\c2cccnc2)c(=O)n1-c1ccccc1,.,.,.,.,.,28*
CNc1nc(-c2ccccc2)nc(-c2ccccc2)c1C#N,11,1,0,-9,-1,61*
CCCCCc1c(O)c2ccccc2[nH]c1=O,10,-2,10,30,2,36*
CCOC(=O)CSc1n[nH]c(NC(=O)c2ccccc2)n1,4,5,2,5,-5,53*
COc1cc(-c2csc(N3CCOCC3)n2)cc(OC)c1OC,6,3,1,13,-3,56*
Nc1ccc(Cc2nc3c(ccc4ccccc43)[nH]2)cc1,3,-2,7,19,2,58*
CCCCc1nc(N2CCOCC2)c(C#N)c2c1CCCC2,3,-4,1,-3,4,56*
Cc1scc(C(=O)N/N=C/c2ccc(Cl)s2)c1C,.,.,.,.,.,9
C=CCNC(=O)c1onc(CSc2ccccc2C)c1C(=O)O,5,-17,-2,14,17,7
Cn1cccc1/C=C1\SC(=S)N(NC(=O)c2cccc(Cl)c2)C1=O,.,.,.,.,.,5
Cc1ccc(-c2nc3sc4c(N)ncnc4c3c3c2CCCC3)cc1,11,-25,-31,-9,25,25*
Cc1nc2ccc(NC(=O)c3cccc(C(F)(F)F)c3)cc2o1,7,-2,-2,-26,3,61*
COc1cc(/C=N\Nc2ccc([N+](=O)[O-])cc2)ccc1OCC(=O)Nc1ccc(C)c(C)c1,76*[fluorescence artefact?],14,18,-17,-13,3
COc1cc(C)ccc1OCCOCCOc1cc(C)c(C)cc1Br,.,.,.,.,.,18
CCN(CC)c1ccc2cc(-c3nnc(-c4ccc(Br)cc4)o3)c(=O)oc2c1,140*[fluorescence artefact?],8,2,-6,-8,.
CCNS(=O)(=O)c1ccc(OC)c(C)c1,5,63*,-1,83*,-63,6
Cc1ccc(S(=O)(=O)NCCN2CCOCC2)cc1,8,31*,-3,6,-31,8
O=c1oc2cc(OCc3c(F)cccc3Cl)ccc2cc1-c1ccccn1,10,-3,-5,-1,3,46*
CCc1ccc(NC2=NC(C(=O)NC3CCCCC3)CC(=O)N2)cc1 (stereo not given),-1,-11,-1,-26,11,56*
SMILES,Rev-RRE block,IL1B NFkB inh,FAK inh,IL1B cytotox,NFkB transloc pot,Measles CPE
CC(C)c1ccc(C(=O)NN2C(=O)C3CCCCC3C2=O)cc1 (stereo not given),.,.,.,.,.,6
Cc1cc(NC(=O)CSc2ccc3nnc(-c4cccnc4)n3n2)no1,4,-5,-1,-17,5,44*
c1coc(-c2nc3c4c5c(sc4ncn3n2)CCCC5)c1,3,-1,1,-22,1,17
CC1CCN(C(=O)c2ccccc2NC(=O)c2cccc(S(=O)(=O)N3CCOCC3)c2)CC1,.,.,.,.,.,13
O=C1NC(=S)N/C1=C/c1cc([N+](=O)[O-])ccc1O,111*[fluorescence artefact?],6,-2,6,-6,29
CCNC(=O)CSc1nnc(-c2ccccc2Br)n1-c1cccc(C(F)(F)F)c1,.,.,.,.,.,22
Cc1nn(C)c(C(=O)Nc2ccc(Cl)c([N+](=O)[O-])c2)c1Cl,.,.,.,.,.,3
Cc1cccc(OCC(=O)N/N=C/CC(C)c2ccccc2)c1C (stereo not given),.,.,.,.,.,7
Nc1c(C(=O)Nc2ccccc2F)sc2nc(Cc3ccccc3)cc(C(F)(F)F)c12,82*[fluorescence artefact?],11,-1,22,-11,21
Cc1cccc(C)c1NC(=O)C(c1ccc([N+](=O)[O-])cc1)N(C)C(=O)c1ccccn1 (stereo not given),.,.,.,.,.,13
COc1ccccc1-c1nc2ccccc2nc1-c1ccccc1OC,.,.,.,.,.,12
O=C(COC(=O)CCC(=O)c1cccs1)Nc1cccc(S(=O)(=O)N2CCOCC2)c1,0,6,-2,1,-5,9
Cc1ccc(C(=O)Nc2ccc(O)cc2C(=O)O)cc1,7,-2,0,11,2,2
COc1ccc(CN(C(=S)Nc2ccccc2)C2CC(=O)N(c3ccccc3)C2=O)cc1 (stereo not given),.,.,.,.,.,7
COc1ccc2[nH]c(=O)c(CN(C(=O)c3cccnc3)c3ccccc3)cc2c1,3,-67,-2,-4,67*,7
O=C(COC(=O)COc1ccc(Cl)cc1)NC1CCCCC1,6,7,2,-15,-7,4
Cc1ccc2c(c1)/C(=N/O)CCS2,4,.,4,.,.,5
Cc1occc(=O)c1O,.,.,.,.,.,46
COc1ccc2[nH]c(=O)c(CNc3cccc(C)c3)cc2c1,57*,-6,7,9,6,3
O=C(Nc1ccc2oc(-c3ccccc3)nc2c1)c1cccnc1,10,4,-2,-11,-4,59*
CC1CC(c2ccccc2)n2nc(N3C(=O)c4ccccc4C3=O)nc2N1 (stereo not given),2,-6,1,-16,6,27*
O=C(/C=C/c1c[nH]c2ccccc12)c1cccc2ccccc12,.,.,.,.,.,2
O=C1C/C(=C/NCc2ccccc2)C(=O)N1,8,1,5,7,-1,41*
O=C(Oc1cccnc1)c1ccc([N+](=O)[O-])cc1,.,.,.,.,.,6
C/C(=N\O)C(=O)NCCN(C)C,.,.,.,.,.,18
SMILES,Rev-RRE block,IL1B NFkB inh,FAK inh,IL1B cytotox,NFkB transloc pot,Measles CPE
COc1cc(S(=O)(=O)Nc2cccc(C(=O)O)c2)c(OC)cc1Cl,11,49*,-3,88*,-49,3
O=C(C1=C(Nc2ccccc2)c2ccccc2S(=O)(=O)N1)c1ccccc1,.,.,.,.,.,26*
Cc1cc(C)c2c(=O)[nH]c(SCC(=O)NCc3ccccc3)nc2n1,2,46*,-1,-9,-46,14
CC(C)(C)SCCNC(=O)/C=C/c1cccc([N+](=O)[O-])c1,.,.,.,.,.,7
O=C(CCC(=O)N(CC(=O)NC1CCCC1)C1CCCC1)Nc1ccccn1,-2,-127,-4,6,127*,6
CCSc1nc2ccccc2n1C(=O)/C=C\c1ccc(OC)c(OC)c1,1,90*,-7,-10,-90,-1

# Assay outcomes from PubChem.
